Converted amounts (≈) assume the structure as drawn.
Experiments:
[1] = Aqueous solubility of the compound at pH 6.5; conditions: aqueous solution
[2] = Aqueous solubility of the compound at pH 2 by HPLC analysis; assay type: physicochemical; conditions: aqueous solution
Method in brief: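 Aqueous solubility was measured at pH 2.0 with an in-house HPLC assay. Values are reported as bins: ≤10 μM, 10–20 μM, 20–40 μM, 40–80 μM and ≥80 μM.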

[3] = Octanol-water distribution coefficient, logD of the compound at pH 7.4 by HPLC-based analysis; assay type: physicochemical
Plasmodium falciparum = assay: Antimalarial activity against chloroquine-resistant Plasmodium falciparum Dd2 assessed as inhibition of parasite growth incubated for 72 hrs by SYBR green I-based DNA quantification assay; assay type: functional, organism-based; conditions: Dd2, 72 h
[4] = Octanol-water distribution coefficient, logD of the compound at pH 3 by HPLC-based analysis; assay type: physicochemical
[5] = Selectivity index, ratio of EC50 for cytotoxicity against human HepG2 cells to EC50 for antimalarial activity against chloroquine-resistant Plasmodium falciparum Dd2; assay type: toxicity, cell-based; conditions: read-out: Ratio EC50
Method in brief: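 Human HepG2 hepatoma cells were seeded at 2,500 cells/well and grown 24 h. Serial dilutions of compound (0–40 μM) were then added for another 48 h. […] SI = EC50(HepG2)/EC50(Dd2).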

[6] = Cytotoxicity against human HepG2 cells assessed as reduction in cell viability incubated for 48 hrs by MTS assay; assay type: toxicity, cell-based
Method in brief: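 HepG2 human hepatoma cells were seeded at 2,500 cells/well in 384-well plates and incubated 24 h. Serial compound dilutions (0–40 μM range) were added, then cells were incubated a further 48 h.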

## O=C1CC2(CCN(CC(O)c3ccc(F)c(F)c3)CC2)Oc2c1ccc1ccccc21 (stereo not drawn)
[1]
  solubility: ≤ 10 µM
[2]
  solubility: ≥ 80 µM
[3]
  logD: 4.51
Plasmodium falciparum
  EC50: 0.85 µM
[4]
  logD: 2.79
[5]
  selectivity ratio: > 6.1
[6]
  EC50 at 48 h: > 20 µM

## O=C(Cc1ccc(F)c(F)c1)N1CCC2(CCc3ccc4ccccc4c3O2)CC1
[3]
  logD: 4.04
Plasmodium falciparum
  EC50: > 2.5 µM
[4]
  logD: 4.02
[5]
  selectivity ratio: < 1
[6]
  EC50 at 48 h: 5 µM

## CCN1CCC2(CCc3ccc4ccccc4c3O2)CC1
[1]
  solubility: ≤ 10 µM
[2]
  solubility: ≤ 10 µM
[3]
  logD: 2.88
Plasmodium falciparum
  EC50: 0.55 µM
[4]
  logD: 2.17
[5]
  selectivity ratio: > 52.1
[6]
  EC50 at 48 h: > 20 µM

## Fc1ccc(CCN2CCC3(C=Cc4ccc5ccccc5c4O3)CC2)cc1F
Plasmodium falciparum
  EC50: 1.98 µM
[5]
  selectivity ratio: 7.2
[6]
  EC50 at 48 h: 13 µM

## O=C(CN1CCC2(CC1)CC(=O)c1ccc3ccccc3c1O2)c1ccc(F)c(F)c1
[1]
  solubility: 40 µM (≈ 16.9 µg/mL)
[2]
  solubility: 40 µM (≈ 16.9 µg/mL)
[3]
  logD: 1.82
Plasmodium falciparum
  EC50: 1.3 µM
[4]
  logD: 1.52
[5]
  selectivity ratio: 2.7
[6]
  EC50 at 48 h: 4 µM

## CCN1CCC2(CC1)CC(O)c1ccc3ccccc3c1O2 (stereo not drawn)
[1]
  solubility: 20 µM (≈ 5.95 µg/mL)
[2]
  solubility: 20 µM (≈ 5.95 µg/mL)
[3]
  logD: 1.88
Plasmodium falciparum
  EC50: > 2.5 µM
[4]
  logD: 1.51
[5]
  selectivity ratio: 3.2
[6]
  EC50 at 48 h: 16 µM

## O=C1CC2(CCN(CC(O)c3ccc(Cl)c(Cl)c3)CC2)Oc2c1ccc1ccccc21 (stereo not drawn)
Plasmodium falciparum
  EC50: > 2.5 µM

## OC1CC2(CCN(CCCc3ccccc3)CC2)Oc2c1ccc1ccccc21 (stereo not drawn)
Plasmodium falciparum
  EC50: 0.65 µM
[5]
  selectivity ratio: 2
[6]
  EC50 at 48 h: 1 µM

## OC1C[C@@]2(CCCN(CCc3ccc(F)c(F)c3)C2)Oc2c1ccc1ccccc21 (stereo partly drawn)
Plasmodium falciparum
  EC50: 0.61 µM
[5]
  selectivity ratio: > 34.5
[6]
  EC50 at 48 h: > 20 µM

## OC1CC2(CCN(Cc3ccccc3)CC2)Oc2c1ccc1ccccc21 (stereo not drawn)
Plasmodium falciparum
  EC50: 0.93 µM
[5]
  selectivity ratio: 5.7
[6]
  EC50 at 48 h: 6 µM

## O=C(CN1CCC2(CCc3ccc4ccccc4c3O2)CC1)c1ccc(F)c(F)c1
[1]
  solubility: 20 µM (≈ 8.15 µg/mL)
[2]
  solubility: 20 µM (≈ 8.15 µg/mL)
Plasmodium falciparum
  EC50: > 2.5 µM
[6]
  EC50 at 48 h: > 20 µM

## c1ccc2c3c(ccc2c1)CCC1(CCNCC1)O3
[1]
  solubility: 20 µM (≈ 5.07 µg/mL)
[2]
  solubility: 40 µM (≈ 10.1 µg/mL)
[3]
  logD: 2.33
Plasmodium falciparum
  EC50: > 2.5 µM
[4]
  logD: 1.97
[5]
  selectivity ratio: 4
[6]
  EC50 at 48 h: > 20 µM

## OC1C[C@]2(CCCN(CCc3ccc(F)c(F)c3)C2)Oc2c1ccc1ccccc21 (stereo partly drawn)
Plasmodium falciparum
  EC50: > 2.5 µM
[5]
  selectivity ratio: 1.9
[6]
  EC50 at 48 h: 6 µM

## OC(CN1CCC2(CC1)CC(O)c1ccc3ccccc3c1O2)c1ccc(Cl)c(Cl)c1 (stereo not drawn)
Plasmodium falciparum
  EC50: 1.84 µM

## c1cc2c(c3c1CCCC3)OC1(CCNCC1)CC2
Plasmodium falciparum
  EC50: > 2.5 µM
[5]
  selectivity ratio: 4
[6]
  EC50 at 48 h: > 20 µM

## O[C@@H](CN1CCC2(CC1)C[C@H](O)c1ccc3ccccc3c1O2)c1ccc(F)c(F)c1
Plasmodium falciparum
  EC50: 1.29 µM
[5]
  selectivity ratio: > 15
[6]
  EC50 at 48 h: > 20 µM

## CCN1CCC[C@]2(CC(O)c3ccc4ccccc4c3O2)C1 (stereo partly drawn)
Plasmodium falciparum
  EC50: > 2.5 µM
[5]
  selectivity ratio: > 7.6
[6]
  EC50 at 48 h: > 20 µM

## c1ccc(CN2CCC3(CCc4ccc5ccccc5c4O3)CC2)cc1
Plasmodium falciparum
  EC50: > 2.5 µM
[5]
  selectivity ratio: 4
[6]
  EC50 at 48 h: > 20 µM

## O[C@H](CN1CCC2(CC1)C[C@@H](O)c1ccc3ccccc3c1O2)c1ccc(F)c(F)c1
Plasmodium falciparum
  EC50: > 2.5 µM
[5]
  selectivity ratio: < 7
[6]
  EC50 at 48 h: 17 µM

## CCN1CCC[C@@]2(CC(O)c3ccc4ccccc4c3O2)C1 (stereo partly drawn)
Plasmodium falciparum
  EC50: 0.63 µM
[5]
  selectivity ratio: > 28.8
[6]
  EC50 at 48 h: > 20 µM

## CCN1CCC2(CCc3ccc4c(c3O2)CCCC4)CC1
Plasmodium falciparum
  EC50: > 2.5 µM
[5]
  selectivity ratio: < 1
[6]
  EC50 at 48 h: 5 µM

## O=C1C[C@@]2(CCCN(CCc3ccc(F)c(F)c3)C2)Oc2c1ccc1ccccc21
Plasmodium falciparum
  EC50: 0.33 µM
[5]
  selectivity ratio: 34.2
[6]
  EC50 at 48 h: 14 µM

## Fc1ccc(CCN2CCC3(CCc4ccc5c(c4O3)CCCC5)CC2)cc1F
Plasmodium falciparum
  EC50: > 2.5 µM
[5]
  selectivity ratio: 4
[6]
  EC50 at 48 h: > 20 µM

## CCN1CCC2(CC1)CC(=O)c1ccc3ccccc3c1O2
[1]
  solubility: ≥ 80 µM
[2]
  solubility: ≥ 80 µM
[3]
  logD: 2.19
Plasmodium falciparum
  EC50: > 2.5 µM
[4]
  logD: 1.65
[5]
  selectivity ratio: 4.7
[6]
  EC50 at 48 h: 18 µM

## C1=CC2(CCNCC2)Oc2c1ccc1ccccc21
Plasmodium falciparum
  EC50: 0.49 µM
[5]
  selectivity ratio: > 45.6
[6]
  EC50 at 48 h: > 20 µM

## c1ccc(CCN2CCC3(CCc4ccc5ccccc5c4O3)CC2)cc1
Plasmodium falciparum
  EC50: 2.06 µM
[5]
  selectivity ratio: > 9.6
[6]
  EC50 at 48 h: > 20 µM

## O=C1CC2(CCN(CCc3ccccc3)CC2)Oc2c1ccc1ccccc21
Plasmodium falciparum
  EC50: 0.53 µM
[5]
  selectivity ratio: 14
[6]
  EC50 at 48 h: 8 µM

## CCN1CCC2(C=Cc3ccc4ccccc4c3O2)CC1
Plasmodium falciparum
  EC50: 1.14 µM
[5]
  selectivity ratio: 9.7
[6]
  EC50 at 48 h: 12 µM

## O=C1CC2(CCN(C(=O)Cc3ccc(F)c(F)c3)CC2)Oc2c1ccc1ccccc21
[1]
  solubility: ≤ 10 µM
[3]
  logD: 4.03
Plasmodium falciparum
  EC50: > 2.5 µM
[4]
  logD: 4
[5]
  selectivity ratio: < 3.6
[6]
  EC50 at 48 h: 18 µM

## CCN1CCC[C@]2(CC(=O)c3ccc4ccccc4c3O2)C1
Plasmodium falciparum
  EC50: > 2.5 µM
[5]
  selectivity ratio: 1.3
[6]
  EC50 at 48 h: 5 µM

## O=C1CC2(CCN(CCc3ccc(Cl)c(Cl)c3)CC2)Oc2c1ccc1ccccc21
Plasmodium falciparum
  EC50: > 2.5 µM

## O=C1CC2(CCN(Cc3ccccc3)CC2)Oc2c1ccc1ccccc21
Plasmodium falciparum
  EC50: > 2.5 µM
[5]
  selectivity ratio: 4
[6]
  EC50 at 48 h: 11 µM

## O=C1C[C@]2(CCCNC2)Oc2c1ccc1ccccc21
Plasmodium falciparum
  EC50: 1.2 µM
[5]
  selectivity ratio: 2.4
[6]
  EC50 at 48 h: 4 µM

## O[C@@H]1CC2(CCN(C[C@H](O)c3ccc(F)c(F)c3)CC2)Oc2c1ccc1ccccc21
Plasmodium falciparum
  EC50: 1.06 µM
[5]
  selectivity ratio: 16
[6]
  EC50 at 48 h: 17 µM

## O=C1C[C@]2(CCCN(CCc3ccc(F)c(F)c3)C2)Oc2c1ccc1ccccc21
Plasmodium falciparum
  EC50: 1.84 µM
[5]
  selectivity ratio: 5.8
[6]
  EC50 at 48 h: 10 µM

## c1ccc(CCCN2CCC3(CCc4ccc5ccccc5c4O3)CC2)cc1
Plasmodium falciparum
  EC50: 1.41 µM
[5]
  selectivity ratio: > 45.6
[6]
  EC50 at 48 h: > 20 µM

## O[C@H](CN1CCC2(CC1)C[C@H](O)c1ccc3ccccc3c1O2)c1ccc(F)c(F)c1
Plasmodium falciparum
  EC50: 1.79 µM
[5]
  selectivity ratio: 11
[6]
  EC50 at 48 h: > 20 µM

## OC1CC2(CCN(CCc3ccccc3)CC2)Oc2c1ccc1ccccc21 (stereo not drawn)
Plasmodium falciparum
  EC50: 0.32 µM
[5]
  selectivity ratio: > 68.9
[6]
  EC50 at 48 h: > 20 µM

## O=C1CC2(CCN(CCCc3ccccc3)CC2)Oc2c1ccc1ccccc21
Plasmodium falciparum
  EC50: 0.48 µM
[5]
  selectivity ratio: > 36.5
[6]
  EC50 at 48 h: > 20 µM

## O=C(Cc1ccc(F)c(F)c1)N1CCC2(CC1)CC(O)c1ccc3ccccc3c1O2 (stereo not drawn)
[3]
  logD: 2.46
Plasmodium falciparum
  EC50: > 2.5 µM
[4]
  logD: 2.04
[5]
  selectivity ratio: < 1
[6]
  EC50 at 48 h: 5 µM

## CCN1CCC[C@@]2(CC(=O)c3ccc4ccccc4c3O2)C1
Plasmodium falciparum
  EC50: > 2.5 µM
[5]
  selectivity ratio: < 1.6
[6]
  EC50 at 48 h: 8 µM

## Fc1ccc(CCN2CCC3(CCc4ccc5ccccc5c4O3)CC2)cc1F
[2]
  solubility: 20 µM (≈ 7.87 µg/mL)
[3]
  logD: 4.51
Plasmodium falciparum
  EC50: 1.91 µM
[4]
  logD: 3.29
[5]
  selectivity ratio: 4
[6]
  EC50 at 48 h: > 20 µM

## c1ccc2c3c(ccc2c1)CCC1(CCN(CCC2CCCCC2)CC1)O3
[2]
  solubility: 40 µM (≈ 14.5 µg/mL)
[3]
  logD: 4.74
Plasmodium falciparum
  EC50: 1.47 µM
[5]
  selectivity ratio: 1.1
[6]
  EC50 at 48 h: 2 µM

## O=C1C[C@@]2(CCCNC2)Oc2c1ccc1ccccc21
Plasmodium falciparum
  EC50: 0.63 µM
[5]
  selectivity ratio: 9
[6]
  EC50 at 48 h: 5 µM

From ChEMBL document CHEMBL5131470, “Structure-activity and structure-property relationship studies of spirocyclic chromanes with antimalarial activity” (Bioorg Med Chem, 2022)
